This is an account of results in ChEMBL document CHEMBL4402595, “Discovery of Orally Bioavailable Chromone Derivatives as Potent and Selective BRD4 Inhibitors: Scaffold Hopping, Optimization, and Pharmacological Evaluation” (J Med Chem, 2020).

Data set [1] is described as follows: Total clearance in Sprague-Dawley rat at 10 mg/kg, iv measured after 2 to 26 hrs. Type of data set: ADME, organism-based. The settings on record: in vivo. Put shortly:
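Male Sprague-Dawley rats received a single dose either intravenously (10 mg/kg) or orally. Plasma concentration–time curves were followed after each route. Total clearance (CL) came from the i.v. arm, and oral bioavailability (F) was derived by comparing the p.o. and i.v. profiles.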

Data set [2] concerns the target T1, Bromodomain-containing protein 4 (Homo sapiens, UniProt O60885). Briefly: Inhibition of BRD4 in poly(I:C)-stimulated human SAECs TLR3-inducible CIG5 gene expression at 10 uM pre-incubated for 24 hrs before poly(I:C) stimulation for 4 hrs by qRT-PCR analysis relative to control. (In general: In qPCR the cycle at which signal appears reflects the starting amount.)

The subject of data set [3] is Mus musculus. Briefly: Antiinflammatory activity in C57BL6/J mouse model of TLR3-induced acute airway inflammation assessed as inhibition of elevated KC gene expression in lung at 10 mg/kg, po pre-treated 1 day before poly(I:C) stimulation followed by compound re-dosing at 10 mg/kg, po before another poly(I:C) stimulation and measured after 1 day post last poly(I:C) stimulation. In kind it is functional, organism-based. The method in brief:
(§1)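 Male C57BL/6J mice, 12 weeks old, 5 per group, dosed 10 mg/kg one day before challenge and again immediately before intranasal poly(I:C) (300 μg in 50 μL PBS). Controls were vehicle alone and poly(I:C) alone. Lungs were taken 1 day later. Gene expression in lung tissue was measured by qRT-PCR, normalized to PPIA.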

In data set [4] the test system is Mus musculus. Briefly: Antiinflammatory activity in C57BL6/J mouse model of TLR3-induced acute airway inflammation assessed as inhibition of elevated total cells in BALF at 10 mg/kg, po pre-treated 1 day before poly(I:C) stimulation followed by compound re-dosing at 10 mg/kg, po before another poly(I:C) stimulation and measured after 1 day post last poly(I:C) stimulation. In kind it is functional, organism-based. Put shortly:
(§2)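 Male C57BL/6J mice, 12 weeks old, 5 per group, dosed 10 mg/kg one day before and again immediately before intranasal poly(I:C) (300 μg/50 μL PBS). BALF was collected 1 day later. Total viable cells were counted by trypan blue with a hemocytometer. Neutrophils were counted as a differential of 300 cells on Wright-Giemsa stained cytospins.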

Data set [5] is described as follows: AUC (0 to t) in Sprague-Dawley rat at 20 mg/kg, po measured after 2 to 26 hrs. The settings on record: in vivo. Type of data set: ADME, organism-based.
In data set [6] the target is T1, Bromodomain-containing protein 4. Briefly: Binding affinity to recombinant BRD4 BD2 (unknown origin) incubated for 1 hr by TR-FRET assay. On the technique in general: In TR-FRET formats the signal depends on donor and acceptor labels being close together.
The nature of data set [7]: Half life in Sprague-Dawley rat at 20 mg/kg, po measured after 2 to 26 hrs. In kind it is ADME, organism-based. The settings on record: in vivo.
Data set [8] has as its system Mus musculus. Briefly: Antiinflammatory activity in C57BL6/J mouse model of TLR3-induced acute airway inflammation assessed as inhibition of elevated ISG54 gene expression in lung at 10 mg/kg, po pre-treated 1 day before poly(I:C) stimulation followed by compound re-dosing at 10 mg/kg, po before another poly(I:C) stimulation and measured after 1 day post last poly(I:C) stimulation. Type of data set: functional, organism-based. The method in brief: as §1

The subject of data set [9] is Mus musculus. Briefly: Antiinflammatory activity in C57BL6/J mouse model of TLR3-induced acute airway inflammation assessed as inhibition of elevated IL6 gene expression in lung at 10 mg/kg, ip pre-treated 1 day before poly(I:C) stimulation followed by compound re-dosing at 10 mg/kg, ip before another poly(I:C) stimulation and measured after 1 day post last poly(I:C) stimulation. Type of data set: functional, organism-based. Put shortly: as §1

Data set [10] has as its system Mus musculus. Briefly: Antiinflammatory activity in C57BL6/J mouse model of TLR3-induced acute airway inflammation assessed as inhibition of elevated neutrophils in BALF at 10 mg/kg, ip pre-treated 1 day before poly(I:C) stimulation followed by compound re-dosing at 10 mg/kg, ip before another poly(I:C) stimulation and measured after 1 day post last poly(I:C) stimulation. In kind it is functional, organism-based. Put shortly: as §2

The subject of data set [11] is Mus musculus. Briefly: Antiinflammatory activity in C57BL6/J mouse model of TLR3-induced acute airway inflammation assessed as inhibition of elevated IL6 gene expression in lung at 10 mg/kg, po pre-treated 1 day before poly(I:C) stimulation followed by compound re-dosing at 10 mg/kg, po before another poly(I:C) stimulation and measured after 1 day post last poly(I:C) stimulation. Type of data set: functional, organism-based. Put shortly: as §1

Data set [12] concerns Mus musculus. Briefly: Antiinflammatory activity in C57BL6/J mouse model of TLR3-induced acute airway inflammation assessed as inhibition of elevated KC levels in BALF at 10 mg/kg, ip pre-treated 1 day before poly(I:C) stimulation followed by compound re-dosing at 10 mg/kg, ip before another poly(I:C) stimulation and measured after 1 day post last poly(I:C) stimulation by cytokine Bio-Plex assay. In kind it is functional, organism-based. The method in brief: (§3)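 Male C57BL/6J mice, 12 weeks old, 5 per group, dosed 10 mg/kg the day before and again immediately before intranasal poly(I:C) (300 μg in 50 μL PBS). BALF was collected 1 day later by two 1 mL PBS lavages and centrifuged at 800 × g for 5 min at 4 °C. Supernatant cytokines were measured by multiplex bead immunoassay against recombinant standards in triplicate.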

The test system of data set [13] is Mus musculus. Briefly: Antiinflammatory activity in C57BL6/J mouse model of TLR3-induced acute airway inflammation assessed as inhibition of elevated CIG5 gene expression in lung at 10 mg/kg, ip pre-treated 1 day before poly(I:C) stimulation followed by compound re-dosing at 10 mg/kg, ip before another poly(I:C) stimulation and measured after 1 day post last poly(I:C) stimulation. In kind it is functional, organism-based. The method in brief:
as §1

Data set [14] relates to Mus musculus. Briefly: Antiinflammatory activity in C57BL6/J mouse model of TLR3-induced acute airway inflammation assessed as inhibition of elevated MCP1 levels in BALF at 10 mg/kg, ip pre-treated 1 day before poly(I:C) stimulation followed by compound re-dosing at 10 mg/kg, ip before another poly(I:C) stimulation and measured after 1 day post last poly(I:C) stimulation by cytokine Bio-Plex assay. Type of data set: functional, organism-based. The method in brief: as §3

Data set [15] concerns Mus musculus. Briefly: Antiinflammatory activity in C57BL6/J mouse model of TLR3-induced acute airway inflammation assessed as inhibition of elevated RANTES levels in BALF at 10 mg/kg, ip pre-treated 1 day before poly(I:C) stimulation followed by compound re-dosing at 10 mg/kg, ip before another poly(I:C) stimulation and measured after 1 day post last poly(I:C) stimulation by cytokine Bio-Plex assay. In kind it is functional, organism-based. The method in brief: as §3

For data set [16], the system named is Mus musculus. Briefly: Antiinflammatory activity in C57BL6/J mouse model of TLR3-induced acute airway inflammation assessed as inhibition of elevated IL-6 levels in BALF at 10 mg/kg, po pre-treated 1 day before poly(I:C) stimulation followed by compound re-dosing at 10 mg/kg, po before another poly(I:C) stimulation and measured after 1 day post last poly(I:C) stimulation by cytokine Bio-Plex assay. Type of data set: functional, organism-based. Put shortly:
as §3

In data set [17] the target is CYP3A4 (Homo sapiens, UniProt P08684). Briefly: Inhibition of CYP3A4 (unknown origin) at 10 uM using midazolam substrate relative to control. In kind it is ADME. The settings on record: probe midazolam. The method in brief:
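The CYP3A4 assay was run with midazolam or with testosterone as substrate.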

Data set [18] is described as follows: Clearance in mouse liver microsomes. In kind it is ADME, Microsome. Background: Microsomes from liver hold many membrane-bound enzymes, among them those of drug oxidation.
The target of data set [19] is CYP2C9 (Homo sapiens, UniProt P11712). Briefly: Inhibition of CYP2C9 (unknown origin) at 10 uM relative to control. In kind it is ADME.
CYP2C9, sequence (P11712 whole entry): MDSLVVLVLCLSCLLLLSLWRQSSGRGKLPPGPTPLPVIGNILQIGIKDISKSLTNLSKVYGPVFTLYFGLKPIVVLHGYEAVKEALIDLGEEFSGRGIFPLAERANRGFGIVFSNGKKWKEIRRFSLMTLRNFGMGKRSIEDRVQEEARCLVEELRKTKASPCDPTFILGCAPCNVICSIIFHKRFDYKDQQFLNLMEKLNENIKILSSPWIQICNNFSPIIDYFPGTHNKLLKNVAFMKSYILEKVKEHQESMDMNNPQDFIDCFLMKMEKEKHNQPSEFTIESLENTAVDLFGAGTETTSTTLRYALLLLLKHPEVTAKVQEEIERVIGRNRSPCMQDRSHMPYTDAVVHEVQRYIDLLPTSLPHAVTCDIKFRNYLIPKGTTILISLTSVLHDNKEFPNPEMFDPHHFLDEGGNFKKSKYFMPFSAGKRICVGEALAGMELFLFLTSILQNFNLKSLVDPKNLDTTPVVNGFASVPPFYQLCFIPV
The target in data set [20] is CYP2D6 (Homo sapiens, UniProt P10635). Briefly: Inhibition of CYP2D6 (unknown origin) at 10 uM relative to control. In kind it is ADME.
CYP2D6, sequence (P10635 whole entry): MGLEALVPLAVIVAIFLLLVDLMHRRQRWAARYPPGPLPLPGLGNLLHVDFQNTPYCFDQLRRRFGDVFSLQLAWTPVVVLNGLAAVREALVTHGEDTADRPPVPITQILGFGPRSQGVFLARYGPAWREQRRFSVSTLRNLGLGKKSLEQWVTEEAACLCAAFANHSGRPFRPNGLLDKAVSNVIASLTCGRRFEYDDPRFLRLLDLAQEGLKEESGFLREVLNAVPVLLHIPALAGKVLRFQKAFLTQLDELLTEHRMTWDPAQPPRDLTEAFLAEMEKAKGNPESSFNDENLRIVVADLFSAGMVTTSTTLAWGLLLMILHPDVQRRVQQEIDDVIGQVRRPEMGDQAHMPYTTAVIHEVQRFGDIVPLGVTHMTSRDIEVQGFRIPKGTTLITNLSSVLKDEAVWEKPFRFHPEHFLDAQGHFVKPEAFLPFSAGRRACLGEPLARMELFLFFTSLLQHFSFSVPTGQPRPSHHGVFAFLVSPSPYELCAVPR

pIC50: −log10 of the molar value. The source made the active and inactive calls.

CYP3A4, sequence (P08684 whole entry): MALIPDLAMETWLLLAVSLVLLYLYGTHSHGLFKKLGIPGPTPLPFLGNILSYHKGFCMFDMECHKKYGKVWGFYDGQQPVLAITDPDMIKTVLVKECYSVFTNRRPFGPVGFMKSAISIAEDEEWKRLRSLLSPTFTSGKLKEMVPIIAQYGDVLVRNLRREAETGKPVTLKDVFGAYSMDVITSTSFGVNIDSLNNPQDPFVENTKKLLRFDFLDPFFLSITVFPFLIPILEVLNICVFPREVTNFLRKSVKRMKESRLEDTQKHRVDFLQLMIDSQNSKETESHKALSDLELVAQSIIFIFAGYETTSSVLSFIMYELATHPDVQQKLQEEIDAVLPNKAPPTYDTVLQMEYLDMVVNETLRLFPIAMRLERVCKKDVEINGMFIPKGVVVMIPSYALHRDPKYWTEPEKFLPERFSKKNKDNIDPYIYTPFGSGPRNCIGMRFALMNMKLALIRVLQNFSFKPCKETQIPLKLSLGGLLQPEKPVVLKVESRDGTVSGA

`COc1cc(OC)c2c(=O)cc(-c3cc(C)c(OC[C@H](O)CN4CCCCC4)c(C)c3)oc2c1`: the clearance (usually the rate of elimination divided by the concentration) in data set [1] is 24.7 mL/min/kg. Besides, the inhibition – broadly, how much of the control response was suppressed – in data set [2] turned out to be 99%. For the same molecule, the inhibition entry in data set [3], in data set [4], in [8], in data set [9], in data set [10] and in data set [11] was “Active” in each case. Moreover, the inhibition result in data set [12], in data set [13], in [14], in data set [15] and in data set [16] was “Active” in each case. Besides, the AUC(0-t) (in general, exposure summed from dosing to a finite time, without extrapolation to infinity) in [5] was 5170 ng·h/mL. Also, the pIC50 (as a rule, the negative decadic logarithm of the IC50, by convention in mol/L) in data set [6] is 6.16. In addition, the half-life (commonly the time needed for the level to fall by half in the phase considered) in data set [7] is 2.4 h.

`COc1cc(OC)c2c(=O)cc(-c3cc(C)c(OC[C@H](O)CN4CCN(C)CC4)c(C)c3)oc2c1` had a clearance in data set [1] of 24.7 mL/min/kg. For the same molecule, the values for the inhibition at 10 µM in [17], in [19] and in data set [20] were 9.5%, 1.9% and 0%, respectively. Also, the inhibition entry in [3], in data set [4], in data set [8], in data set [9], in [10] and in [11] was “Active” each time. The inhibition result in [12], in data set [13], in [14], in [15] and in [16] was “Active” in each case. Also, in data set [5], the AUC(0-t) worked out at 4970 ng·h/mL. Also, in data set [18], the CLH was 25 µL/min/mg. This molecule also had a half-life in [7] of 2.8 h.
